14 compounds from ChEMBL document CHEMBL4014301, “Design, synthesis and evaluation of 4-substituted anthra[2,1-c][1,2,5]thiadiazole-6,11-dione derivatives as novel non-camptothecin topoisomerase I inhibitors” (Bioorg Med Chem Lett, 2017) can be followed below.

In data set [1] the test system is HCT-116. The data set is described as follows: Antiproliferative activity against human HCT116 cells after 72 hrs by MTT assay. Type of data set: functional, cell-based. On the technique in general: Formazan colour is commonly taken as a measure of viable cells.
In another data set the test system is ZR-75-30. The data set is described as follows: Antiproliferative activity against human ZR-7530 cells after 72 hrs by MTT assay. Type of data set: functional, cell-based.
Data set [2] deals with T1, DNA topoisomerase 1 (Homo sapiens) (UniProt P11387).
T1 sequence (whole entry): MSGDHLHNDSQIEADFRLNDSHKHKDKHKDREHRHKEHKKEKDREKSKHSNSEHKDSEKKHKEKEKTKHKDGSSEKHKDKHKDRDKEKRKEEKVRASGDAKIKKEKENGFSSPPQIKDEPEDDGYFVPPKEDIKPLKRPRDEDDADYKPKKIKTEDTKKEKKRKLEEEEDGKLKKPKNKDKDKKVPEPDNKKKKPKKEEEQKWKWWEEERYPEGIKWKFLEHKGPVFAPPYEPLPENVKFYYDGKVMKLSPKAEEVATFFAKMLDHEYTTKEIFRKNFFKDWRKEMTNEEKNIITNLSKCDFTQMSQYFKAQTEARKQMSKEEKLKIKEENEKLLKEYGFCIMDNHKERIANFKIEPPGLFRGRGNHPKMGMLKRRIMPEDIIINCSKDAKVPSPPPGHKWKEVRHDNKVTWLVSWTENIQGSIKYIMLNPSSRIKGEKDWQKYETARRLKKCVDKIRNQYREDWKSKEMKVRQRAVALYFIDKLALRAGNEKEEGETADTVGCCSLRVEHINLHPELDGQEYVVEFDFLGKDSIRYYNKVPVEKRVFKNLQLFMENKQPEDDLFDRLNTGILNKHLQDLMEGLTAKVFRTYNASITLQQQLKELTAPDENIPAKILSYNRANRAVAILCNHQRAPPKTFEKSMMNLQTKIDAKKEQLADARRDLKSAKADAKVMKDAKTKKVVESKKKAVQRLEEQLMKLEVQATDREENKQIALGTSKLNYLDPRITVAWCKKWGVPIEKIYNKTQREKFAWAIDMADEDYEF
As to the kind of experiment: Inhibition of DNA topoisomerase 1 (unknown origin) assessed as reduction in supercoiled pBR322 plasmid DNA relaxation at 100 uM after 15 mins by ethidium bromide staining based agarose gel electrophoresis. A digest of the protocol:
(§1)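 Supercoiled pBR322 plasmid incubated with Top1, with or without compound at 1, 10 and 100 µM. Relaxation inhibition read from agarose gel bands.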

A further data set relates to A549. The data set is described as follows: Antiproliferative activity against human A549 cells after 72 hrs by MTT assay. Type of data set: functional, cell-based.
Data set [3] deals with T1, DNA topoisomerase 1 (Homo sapiens). As to the kind of experiment: Inhibition of DNA topoisomerase-1 (unknown origin) mediated DNA relaxation assessed as DNA intercalation at 100 uM using supercoiled pBR322 plasmid DNA as substrate after 60 mins by ethidium bromide staining based agarose gel electrophoresis. In outline:
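Unwinding assay with excess Top1 acting on supercoiled pBR322 in the presence of compound at 100 µM. Ethidium bromide at 1 µg/mL used as intercalator reference. Compound removed by phenol extraction after relaxation. Nicked, relaxed and supercoiled forms resolved on gel.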

The nature of data set [4]: Solubility of the compound. Type of data set: physicochemical.
In data set [5] the target is T1, DNA topoisomerase 1 (Homo sapiens). As to the kind of experiment: Inhibition of DNA topoisomerase-1 (unknown origin) mediated DNA relaxation assessed as DNA intercalation at 1 ug/ml using supercoiled pBR322 plasmid DNA as substrate after 60 mins by ethidium bromide staining based agarose gel electrophoresis. A digest of the protocol:
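Top1 unwinding assay for DNA intercalation: supercoiled pBR322 plasmid treated with excess Top1 in presence of compounds (100 µM), with ethidium bromide (1 µg/mL) as intercalator control; compounds removed by phenol extraction after relaxation. Nicked, relaxed and supercoiled DNA forms resolved on gel.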

Data set [6] shares this target. As to the kind of experiment: Inhibition of DNA topoisomerase 1 (unknown origin) assessed as reduction in supercoiled pBR322 plasmid DNA relaxation at 1 uM after 15 mins by ethidium bromide staining based agarose gel electrophoresis. In outline: as §1
Data set [7] has as its system HCT-116. The data set is described as follows: Cell cycle arrest in human HCT116 cells assessed as accumulation at G2 phase at 5 uM after 12 hrs by propidium iodide staining-based flow cytometry (reference value: 19%). The data set is classed as functional.
The target in data set [8] is T1, DNA topoisomerase 1 (Homo sapiens). As to the kind of experiment: Inhibition of DNA topoisomerase 1 (unknown origin) assessed as reduction in supercoiled pBR322 plasmid DNA relaxation after 15 mins by ethidium bromide staining based agarose gel electrophoresis. In outline:
as §1

Data set [9] relates to HCT-116. The data set is described as follows: Cell cycle arrest in human HCT116 cells assessed as accumulation at G2 phase at 5 uM after 36 hrs by propidium iodide staining-based flow cytometry (reference value: 21%). The data set is classed as functional. (In flow cytometry, cells or beads pass a laser one at a time.)

Values after ≈ are worked out from the molar mass of the structure shown. Active and inactive are the calls of the source. The rule behind the calls is not given here.

With `O=C1c2ccccc2C(=O)c2c1cc(S(=O)(=O)c1ccc3ccccc3c1)c1nsnc21`, the IC50 was 6.7 µM in the data set with HCT-116 [1] (Homo sapiens, HCT-116, 72 h); 23 µM in the data set on ZR-75-30 (Homo sapiens, ZR-75-30, 72 h); above 100 µM with A549 (Homo sapiens, A549, 72 h). Besides, the inhibition entry in [2] is “Active”.
Turning to `CC(C)Nc1cc2c(c3nsnc13)C(=O)c1ccccc1C2=O`, the IC50 in the data set on HCT-116 [1] (Homo sapiens, HCT-116, 72 h) was found to be 7 µM; in the data set on ZR-75-30 (Homo sapiens, ZR-75-30, 72 h), 3 µM; in the data set with A549 (Homo sapiens, A549, 72 h) it was 6.7 µM. For the same compound, in data set [2], the inhibition result is “Active”.
With `CC(C)CNc1cc2c(c3nsnc13)C(=O)c1ccccc1C2=O`, the IC50 in the data set with HCT-116 [1] (hct-116) is 6.3 µM; in the data set with ZR-75-30 (zr-75-30), 3.1 µM; with A549 (a549), above 100 µM. In addition, in data set [2], the inhibition result is “Active”.
Regarding `O=C1c2ccccc2C(=O)c2c1cc(SCc1ccccc1Cl)c1nsnc21`, the IC50 with HCT-116 [1] (Homo sapiens, HCT-116, 72 h) is above 100 µM; in the data set with ZR-75-30 (Homo sapiens, ZR-75-30, 72 h), above 100 µM; in the data set on A549 (Homo sapiens, A549, 72 h), above 100 µM. In [2], the inhibition entry was “Active”.
In the case of `CN1CCN(c2cc3c(c4nsnc24)C(=O)c2ccccc2C3=O)CC1`, the IC50 in the data set with HCT-116 [1] (Homo sapiens, HCT-116, 72 h) worked out at 3.3 µM; in the data set on ZR-75-30 (Homo sapiens, ZR-75-30, 72 h), 2.7 µM; in the data set on A549 (Homo sapiens, A549, 72 h) it was 14 µM. Moreover, in data set [2], the inhibition result was “Active”.
On the same counts, the results for `O=C1c2ccccc2C(=O)c2c1cc(S(=O)(=O)Cc1ccccc1Cl)c1nsnc21` are 11 µM, above 100 µM, above 100 µM and “Active”.
The corresponding values for `O=C1c2ccccc2C(=O)c2c1cc(Sc1ccc3ccccc3c1)c1nsnc21` are above 100 µM, above 100 µM, above 100 µM and “Active”.
In the case of `O=C1c2ccccc2C(=O)c2c1cc(Sc1cccs1)c1nsnc21`, the IC50 was above 100 µM with HCT-116 [1] (Homo sapiens, HCT-116, 72 h); above 100 µM in the data set on ZR-75-30 (Homo sapiens, ZR-75-30, 72 h); above 100 µM in the data set with A549 (Homo sapiens, A549, 72 h). The inhibition entry in data set [2] was “Active”. The inhibition result in data set [3] was “inactive”.
Consider `Cc1ccc(S(=O)(=O)c2cc3c(c4nsnc24)C(=O)c2ccccc2C3=O)cc1`, for which the IC50 in the data set with HCT-116 [1] (Homo sapiens, HCT-116, 72 h) was 84 µM; in the data set with ZR-75-30 (Homo sapiens, ZR-75-30, 72 h) it was 90 µM; in the data set with A549 (Homo sapiens, A549, 72 h), 50 µM. In addition, the solubility in [4] was determined as 0.14 µg/mL (≈ 0.333 µM).
Take `CC[n+]1c(-c2ccccc2)c2cc(N)ccc2c2ccc(N)cc21`: the inhibition result in [5] is “Active”.
For `CC(=O)N1CCN(c2cc3c(c4nsnc24)C(=O)c2ccccc2C3=O)CC1`, the IC50 in the data set on HCT-116 [1] (Homo sapiens, HCT-116, 72 h) was determined as 0.52 µM; in the data set on ZR-75-30 (Homo sapiens, ZR-75-30, 72 h), 0.42 µM; with A549 (Homo sapiens, A549, 72 h), 17 µM. For the same compound, the inhibition entry in [6], in data set [2] and in [3] was “Active” each time. Moreover, the Activity with HCT-116 [7] stood at 34%; in the data set on HCT-116 [9] it was 56%. Further, the inhibition result in [8] is “Dose-dependent effect”. In addition, in [4], the solubility was determined as 7.98 µg/mL (≈ 20.3 µM).
As to `O=C1c2ccccc2C(=O)c2c1cc(S(=O)(=O)c1cccs1)c1nsnc21`, the IC50 was 1.5 µM in the data set with HCT-116 [1] (Homo sapiens, HCT-116, 72 h); 24 µM with ZR-75-30 (Homo sapiens, ZR-75-30, 72 h); above 100 µM in the data set with A549 (Homo sapiens, A549, 72 h). For the same compound, in [2], the inhibition entry was “Active”. In addition, in data set [3], the inhibition entry is “inactive”.
With `O=C1c2ccccc2C(=O)c2c1cc(NCc1ccc(Cl)cc1)c1nsnc21`, the IC50 in the data set on HCT-116 [1] (Homo sapiens, HCT-116, 72 h) is above 100 µM; in the data set on ZR-75-30 (Homo sapiens, ZR-75-30, 72 h) it was above 100 µM; in the data set with A549 (Homo sapiens, A549, 72 h) it was above 100 µM.
`O=C1c2ccccc2C(=O)c2c1cc(N1CCCCC1)c1nsnc21`: the IC50 in the data set with HCT-116 [1] (Homo sapiens, HCT-116, 72 h) was above 100 µM; in the data set on ZR-75-30 (Homo sapiens, ZR-75-30, 72 h), 8.1 µM; with A549 (Homo sapiens, A549, 72 h) it was above 100 µM.

One may read the IC50 as the concentration that inhibits the measured activity by half. Low readings indicate greater potency, high ones weaker potency. In general, solubility refers to the dissolved amount per volume that the medium holds. A lower solubility goes with little dissolved substance.
